Screening data from PubChem BioAssay.
Only some compounds are listed: those with a hit (about 4.6% of all), similar ones and a draw of the others.
TAAR1 antag = human TAAR1 antagonists, primary screen, Fluo-8 calcium fluorescence, CHO RD-HGA16 cells; Trace amine-associated receptor 1 (Homo sapiens), Q96RJ0; antagonist; inhibition, % at 3 µM; hit rate 1.5% among 360,000; AID 624466, 2012;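 active means inhibition above a per-plate cutoff, the mean inhibition of test compounds on that plate plus 3 SD, cut at about 49% in these data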
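Test system: hTAAR1-expressing CHO RD-HGA16 cells, Gα16-coupled; Probe or stimulus: EC80 β-phenethylamine stimulus; Compound dosing: single nominal final test compound concentration of 3 µM; Timing: 140 s kinetic read after compound, 140 s after agonist; Signal: Fluo-8 calcium-sensitive fluorescence; Measure: % inhibition of agonist calcium response; Controls: DMSO and EC80 PEA controls.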
OX1R antag-1 = antagonists of human orexin 1 receptor (OX1R); hit rate 1.8% among 330,000; inhibition, % at 6.6 µM; OX1R-expressing cells, FRET antagonist read-out; AID 485270, 2010; Orexin/Hypocretin receptor type 1 (Homo sapiens), O43613; in the data active means inhibition mostly above about 38%, no sharp cut-off; inactive means mostly below about 40%
Target sequence (O43613 whole entry, looked up): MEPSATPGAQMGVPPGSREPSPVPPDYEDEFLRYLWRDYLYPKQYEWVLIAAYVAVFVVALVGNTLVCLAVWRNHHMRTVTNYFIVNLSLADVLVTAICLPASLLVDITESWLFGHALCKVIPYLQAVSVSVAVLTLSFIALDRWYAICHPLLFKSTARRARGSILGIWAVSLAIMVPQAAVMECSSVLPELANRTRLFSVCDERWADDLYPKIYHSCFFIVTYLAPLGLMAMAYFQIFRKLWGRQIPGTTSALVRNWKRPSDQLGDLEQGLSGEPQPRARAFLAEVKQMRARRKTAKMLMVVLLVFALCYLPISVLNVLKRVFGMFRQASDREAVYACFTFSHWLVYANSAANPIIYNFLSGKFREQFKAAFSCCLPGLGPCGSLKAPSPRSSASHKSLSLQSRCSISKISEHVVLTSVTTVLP
OX1R antag-2 = OX1R (HCRTR1) antagonists, primary screen, fluorescence, CHO/OX1R cells, Fluo-8 calcium, orexin A; Orexin/Hypocretin receptor type 1 (Homo sapiens), O43613; Fluo-8 calcium fluorescence; inhibition, % at 5 µM; hit rate 0.43% among 330,000; AID 434989, 2010;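 active means inhibition above its plate's threshold, mean inhibition of all tested compounds on the plate plus 3 SD, cut at about 37% in these data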
CHO parental Ca = ATP-evoked calcium signal inhibitors, parental CHO, primary screen, counter-screen for OX1R antagonist project, cell-based, fluorescence, Fluo-8 calcium dye. AID 463079, 2010. inhibition, % at 5.6 µM. hit rate 0.63% among 330,000. parental CHO-K1, ATP-induced calcium, Fluo-8 fluorescence;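 active means inhibition above that plate's mean sample inhibition plus 3 SD, cut at about 26% in these data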
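Assay system: untransfected parental CHO cell line. Also added: ATP agonist challenge. Dosing: one dose, 5.6 µM nominal. Measured by: Fluo-8 fluorescence. Read-out: % inhibition. Benchmarks: ATP wells versus no-ATP DMSO wells. Repeats: no replicates.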
GPR7 antagonist = GPR7 receptor antagonists, primary screen, cell-based, fluorescence, single concentration; Neuropeptides B/W receptor type 1 (Homo sapiens), P48145; GPR7-expressing cells, fluorescence antagonist assay; inhibition, % at 4.4 µM; hit rate 1.1% among 290,000; in the data active means inhibition above about 16%, passing the limit was not always enough;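 further: cells stimulated with the agonist NPW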
Target sequence (P48145 whole entry, looked up): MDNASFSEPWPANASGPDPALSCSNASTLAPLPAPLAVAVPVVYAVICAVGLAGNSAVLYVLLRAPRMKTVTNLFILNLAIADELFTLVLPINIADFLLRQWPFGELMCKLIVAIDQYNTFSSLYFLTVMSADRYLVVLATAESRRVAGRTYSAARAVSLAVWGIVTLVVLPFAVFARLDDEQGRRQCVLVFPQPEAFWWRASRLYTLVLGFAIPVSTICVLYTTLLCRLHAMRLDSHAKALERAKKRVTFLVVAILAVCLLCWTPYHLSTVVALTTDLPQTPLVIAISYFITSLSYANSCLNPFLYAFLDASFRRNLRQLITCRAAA
TAAR1 ag = human TAAR1 agonists, primary screen, Fluo-8 calcium fluorescence, CHO RD-HGA16 cells; Trace amine-associated receptor 1 (Homo sapiens), Q96RJ0; vehicle wells 0%, saturating PEA agonist 100%; activation, % at 3 µM; hit rate 0.99% among 360,000; AID 624467, 2012;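 active means activation above the mean activation of all test compounds in the run plus 3 SD, cut at about 38% in these data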
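System: CHO-derived RD-HGA16 cells with stable Gα16 and human TAAR1 / Times: 17-24 h plating, Fluo-8 75 min 37 °C, 30 min RT / Technique: calcium-sensitive Fluo-8 signal, excitation 470-495, emission 515-575 nm / Measure: % activation relative to PEA EC100 response / Benchmarks: DMSO and PEA EC100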
TAAR1 ag conf = human TAAR1 agonists, retest of hits, confirmation, Fluo-8 calcium fluorescence, CHO RD-HGA16 cells. hit rate 82% among 2,400. shares compounds with TAAR1 ag. activation, % at 3 µM. scaled: DMSO 0%, maximal phenethylamine 100%;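 active means activation above a cutoff set at the run's mean compound activation plus 3 SD, cut at about 39% in these data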
Ga16 ag counter = nonselective calcium mobilization agonists, CHO-Ga16 cells, counter-screen for hTAAR1 agonist project, cell-based, fluorescence, CHO-Ga16 parental line | shares compounds with TAAR1 ag | Fluo-8 calcium fluorescence; normalized to maximal ATP response, DMSO zero | activation, % at 3 µM | hit rate 50% among 2,400 | AID 651787, 2012;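 active means activation above the run cutoff, the mean activation over all tested wells plus 3 SD, cut at about 12% in these data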
TAAR1 desensitize = TAAR1 desensitization by agonist hits, confirmation, counter-screen for TAAR1 agonist project, cell-based, fluorescence, tachyphylaxis; shares compounds with TAAR1 ag; CHO RD-HGA16 hTAAR1, Fluo-8 calcium, beta-PEA response inhibition; AID 651951, 2012; inhibition, % at 3 µM; hit rate 46% among 2,400;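 active means inhibition above the run cutoff, the mean inhibition of all test compounds plus 3 SD, cut at about 49% in these data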;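 further: beta-PEA stimulus applied at its EC80; loss of beta-PEA calcium signal after compound pretreatment read as receptor desensitization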
Ga16 nonsel ant = inhibition of ATP-evoked calcium response in CHO-Ga16 cells, counter-screen for TAAR1 agonist project, cell-based, fluorescence | shares compounds with TAAR1 ag | CHO-Ga16 ATP-induced calcium, Fluo-8 fluorescence | inhibition, % at 3 µM | hit rate 39% among 2,400;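 active means inhibition above the plate's mean compound inhibition plus 3 SD, computed per plate, cut at about 22% in these data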
A number is an active result; – = inactive; · = no result shown.

SMILES	TAAR1 antag	OX1R antag-1	OX1R antag-2	CHO parental Ca	GPR7 antagonist	TAAR1 ag	TAAR1 ag conf	Ga16 ag counter	TAAR1 desensitize	Ga16 nonsel ant
CN(CCc1ccccc1)C(=O)CC1C(=O)NCCN1Cc1ccccn1 (centres undefined)	–	·	·	·	·	63	71	–	60	–
O=C(NCc1ccc(Cl)cc1)c1ccc(-c2ccccc2C(F)(F)F)o1	–	–	–	–	–	–	·	·	·	·
Cc1nn(CC(=O)N/N=C/c2cccs2)c(C)c1[N+](=O)[O-]	–	–	–	–	–	57	80	–	72	–
CCCCCCCCN1C(=O)[C@@H](CC(=O)NCc2cccc3ccccc23)C[C@@]2(C(=O)OC)C1=C[C@H](C1CCCC1)O[C@@H]2C	–	·	·	·	·	–	·	·	·	·
C=CC[C@]1(c2ccccc2)C(=O)N2C[C@H]3CON(C)[C@H]3C[C@H]2c2ccccc21	–	·	·	·	·	–	·	·	·	·
O=C(COC(=O)CN1C(=O)c2ccccc2C1=O)Nc1ccccc1	–	–	–	–	·	48.4	57.0	–	–	–
CN(CCc1ccccc1)C(=O)c1ccc(NC(=O)Cc2cccc(NC(=O)C3CCN(S(=O)(=O)c4cccc([N+](=O)[O-])c4)CC3)c2)cc1	–	·	·	·	·	43	66	–	–	–
Cc1ccc2nc(NC(=O)c3ccc(Cl)s3)sc2c1	–	–	–	–	–	–	·	·	·	·
COc1cccc(NC(=O)C(C)OC(=O)CCCNC(=O)c2ccc(Cl)cc2)c1 (centres undefined)	–	–	–	–	–	–	·	·	·	·
FC(F)(F)c1ccccc1NC(=S)N1CCc2ccccc2C1	–	–	–	–	–	80	96	18	–	–
COc1ccc(/C=N/NS(=O)(=O)c2ccccc2)cc1OS(=O)(=O)c1ccccc1	–	–	–	–	–	–	·	·	·	·
O=c1c2cnn(-c3ccc(F)cc3)c2ncn1Cc1ccccc1	50.0	–	–	–	–	43.1	–	–	–	–
O=C(NCCc1ccccc1)C(=O)NCC1OCCN1S(=O)(=O)c1cc(F)ccc1F (centres undefined)	–	–	–	–	–	51.7	69.0	–	57.6	33.8
Nc1nc(Nc2ccc(Cl)cc2)nc2ccccc12	72.1	–	–	–	–	65.0	83.9	–	70.1	–
CCCNC(=O)C1(C)CCCN(Cc2ccccc2F)C1 (centres undefined)	–	·	·	·	·	–	·	·	·	·
CCOC(=O)N[C@@H](Cc1cccnc1)C(=O)N1CCC[C@H]1C(=O)NCCc1ccccc1Cl	61	·	·	·	·	67	89	–	86	–
Cc1ccc(OP(=O)(Nc2c(C)n(C)n(-c3ccccc3)c2=O)Oc2ccc(C)cc2)cc1	–	–	–	–	–	50.3	–	–	–	–
Cc1nc(NCCc2ccccc2)c2nnn(Cc3ccccc3Cl)c2n1	79.5	–	–	–	–	86.2	91.4	–	85.3	–
O=c1c2ccccc2sn1-c1ccccc1	50	–	–	48	–	55	38	27	–	32
O=C(COC(=O)C1=NN(c2ccccc2)C(=O)CC1)NCc1ccccc1Cl	–	–	–	–	·	–	·	·	·	·
CCCCN(C(C)=O)c1c(CC)nc2ccc(C(=O)NCCc3ccccn3)cn12	–	·	·	·	·	–	·	·	·	·
Cc1ccc(-c2nc(C(=O)NCCCN(C)C)cc3c2[nH]c2ccccc23)cc1	–	–	–	–	–	–	·	·	·	·
Cc1ccc(Cl)c2sc(NC(=O)C3=COCCO3)nc12	–	–	–	–	–	60.8	–	20.1	–	–
Cc1ccc(CN(C(=O)COc2ccc(Br)cc2)C2CCS(=O)(=O)C2)o1 (centres undefined)	–	–	–	–	–	–	·	·	·	·
O=C(COc1ccc(S(=O)(=O)Nc2ccc(Cl)cc2)cc1)N1CCOCC1	–	–	–	–	–	56.6	55.7	31.1	–	–
SMILES	TAAR1 antag	OX1R antag-1	OX1R antag-2	CHO parental Ca	GPR7 antagonist	TAAR1 ag	TAAR1 ag conf	Ga16 ag counter	TAAR1 desensitize	Ga16 nonsel ant
Cc1cc(NC(=O)COC(=O)CCNS(=O)(=O)c2cccc(C(F)(F)F)c2)no1	–	–	–	–	–	–	·	·	·	·
Cc1ccc(-n2sc3ccccc3c2=O)cc1S(=O)(=O)N1CCCCC1	–	–	–	–	–	70	–	14	–	–
C#CCNC(=O)C[C@H]1C[C@@]2(C(=O)OC)C(=C[C@H](C3CCCC3)O[C@@H]2C)N(Cc2ccccc2)C1=O	–	·	·	·	·	–	·	·	·	·
Cc1ccccc1NCc1nnc2n1CCCCC2	–	–	–	–	–	–	·	·	·	·
CSc1nc(N)nc(SCC(=O)c2ccc(C)cc2)c1C#N	54.1	69.2	–	–	–	52.2	–	–	–	–
Nc1nc(Nc2ccccc2)nc2ccccc12	90.5	–	–	–	–	102.7	94.9	–	100.3	–
N#Cc1ccc(S(=O)(=O)N2CCCc3nc(-c4ccc(F)cc4)ccc32)cc1	–	·	·	·	·	–	·	·	·	·
CN(C)S(=O)(=O)c1cccc(-n2sc3ccccc3c2=O)c1	–	–	–	–	–	64	50	34	–	22
O=C(Nc1ccccc1)OCCCCOC(=O)Nc1ccccc1	–	·	·	·	·	53.8	–	13.8	–	–
OC(CNCCc1ccc(Cl)cc1)COCc1ccco1 (centres undefined)	–	–	–	–	–	56	67	–	–	–
Cc1ccc2nc3c(cc(C(=O)NC4CCCCC4)c(=N)n3C3CCCCC3)c(=O)n2c1	–	–	–	–	–	–	·	·	·	·
C=CCN1C(=O)c2n[nH]c(C)c2C1c1ccc(C)cc1 (centres undefined)	–	·	·	·	·	–	·	·	·	·
COc1ccccc1CCNC(=O)C(=O)NCC1OCCN1S(=O)(=O)c1ccc([N+](=O)[O-])cc1 (centres undefined)	–	–	–	–	–	45.9	72.5	–	–	–
CC(C)Nc1ncnc2c1ncn2[C@H]1CN(Cc2ccccc2)C[C@@H](CO)O1	–	·	·	·	·	–	·	·	·	·
